Test results taken from ChEMBL document CHEMBL1165943, “Design and synthesis of new anticancer pyrimidines with multiple-kinase inhibitory effect” (Bioorg Med Chem, 2010).

Tests used:
[1] = system: MDA-MB-231; assay: Cytotoxicity against human MDA-MB-231 cells assessed as cell growth at 10 uM after 48 hrs by sulforhodamine B assay; format: functional; conditions: MDA-MB-231, 48 h, read-out: Activity
[2] = system: SF-268; assay: Cytotoxicity against human SF268 cells assessed as cell growth at 1 uM after 48 hrs by sulforhodamine B assay; format: functional; conditions: SF-268, 48 h, read-out: Activity
[3] = system: K562; assay: Cytotoxicity against human K562 cells assessed as cell growth at 10 uM after 48 hrs by sulforhodamine B assay; format: functional; conditions: K562, 48 h, read-out: Activity
[4] = system: HT-29; assay: Cytotoxicity against human HT-29 cells assessed as cell growth at 0.01 uM after 48 hrs by sulforhodamine B assay; format: functional; conditions: HT-29, 48 h, read-out: Activity
[5] = system: SNB-19; assay: Cytotoxicity against human SNB19 cells assessed as cell growth at 100 nM after 48 hrs by sulforhodamine B assay; format: functional; conditions: SNB-19, 48 h, read-out: Activity
[6] = system: SK-MEL-2; assay: Cytotoxicity against human SK-MEL-2 cells assessed as cell growth at 1 uM after 48 hrs by sulforhodamine B assay; format: functional; conditions: SK-MEL-2, 48 h, read-out: Activity
[7] = system: MOLT-4; assay: Growth inhibition of human MOLT4 cells after 48 hrs by sulforhodamine B assay; format: functional, cell-based; conditions: MOLT-4, 48 h; for CC50: read-out: LC50 (the source's name)
How it was run: (§1)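 Cells grown in RPMI 1640 with 5% FBS and 2 mM L-glutamine, seeded at 5,000–40,000 cells/well according to doubling time. After 24 h, time-zero plates are TCA-fixed. Five concentrations (10-fold or ½log dilutions, DMSO stocks) are applied for 48 h at 37 °C, 5% CO₂. Cells are TCA-fixed, SRB-stained and read at 515 nm. IC₅₀ is taken from [(Ti−Tz)/(C−Tz)]×100 = 50.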

[8] = system: SNB-75; assay: Cytotoxicity against human SNB75 cells assessed as cell growth at 0.01 uM after 48 hrs by sulforhodamine B assay; format: functional; conditions: SNB-75, 48 h, read-out: Activity
[9] = system: SN12C; assay: Cytotoxicity against human SN12C cells assessed as cell growth at 1 uM after 48 hrs by sulforhodamine B assay; format: functional; conditions: read-out: Activity
[10] = system: SK-OV-3; assay: Cytotoxicity against human SKOV3 cells assessed as cell growth at 0.001 uM after 48 hrs by sulforhodamine B assay; format: functional; conditions: SK-OV-3, 48 h, read-out: Activity
[11] = system: NCI/ADR-RES; assay: Cytotoxicity against human NCI/ADR-RES cells assessed as cell growth at 0.001 uM after 48 hrs by sulforhodamine B assay; format: functional; conditions: read-out: Activity
[12] = system: MDA-MB-231; assay: Cytotoxicity against human MDA-MB-231 cells assessed as cell growth at 0.01 uM after 48 hrs by sulforhodamine B assay; format: functional; conditions: MDA-MB-231, 48 h, read-out: Activity
[13] = system: OVCAR-5; assay: Cytotoxicity against human OVCAR5 cells assessed as cell growth at 100 nM after 48 hrs by sulforhodamine B assay; format: functional; conditions: OVCAR-5, 48 h, read-out: Activity
[14] = system: SK-MEL-5; assay: Cytotoxicity against human SK-MEL-5 cells assessed as cell growth at 0.01 uM after 48 hrs by sulforhodamine B assay; format: functional; conditions: SK-MEL-5, 48 h, read-out: Activity
[15] = system: NCI-H23; assay: Cytotoxicity against human NCI-H23 cells assessed as cell growth at 0.01 uM after 48 hrs by sulforhodamine B assay; format: functional; conditions: NCI-H23, 48 h, read-out: Activity
[16] = system: TK-10; assay: Cytotoxicity against human TK10 cells assessed as cell growth at 100 nM after 48 hrs by sulforhodamine B assay; format: functional; conditions: TK-10, 48 h, read-out: Activity
[17] = system: HT-29; assay: Cytotoxicity against human HT-29 cells assessed as cell growth at 100 nM after 48 hrs by sulforhodamine B assay; format: functional; conditions: HT-29, 48 h, read-out: Activity
[18] = Cytotoxicity against human Hs 578T cells assessed as cell growth at 0.001 uM after 48 hrs by sulforhodamine B assay; format: functional; conditions: read-out: Activity
[19] = system: OVCAR-4; assay: Growth inhibition of human OVCAR4 cells after 48 hrs by sulforhodamine B assay; format: functional, cell-based; conditions: for CC50: read-out: LC50 (the source's name); how it was run: as §1
[20] = system: NCI/ADR-RES; assay: Cytotoxicity against human NCI/ADR-RES cells assessed as cell growth at 10 uM after 48 hrs by sulforhodamine B assay; format: functional; conditions: read-out: Activity
[21] = system: 786-0; assay: Cytotoxicity against human 786-0 cells assessed as cell growth at 1 uM after 48 hrs by sulforhodamine B assay; format: functional; conditions: 786-0, 48 h, read-out: Activity
How it was run: (§2)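 Cells grown in RPMI 1640 with 5% FBS and 2 mM L-glutamine, seeded at 5,000–40,000 cells/well by doubling time. Time-zero plates TCA-fixed after 24 h. Five concentrations (10-fold or half-log dilutions from DMSO stock) added; 48 h at 37 °C, 5% CO2. Cold TCA fixation (final 10%, 60 min, 4 °C), 0.4% SRB stain, dye solubilized in 10 mM trizma base, A515.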

[22] = Growth inhibition of human Hs 578T cells after 48 hrs by sulforhodamine B assay; format: functional, cell-based; conditions: for CC50: read-out: LC50 (the source's name); how it was run: as §1
[23] = system: OVCAR-5; assay: Cytotoxicity against human OVCAR5 cells assessed as cell growth at 0.001 uM after 48 hrs by sulforhodamine B assay; format: functional; conditions: OVCAR-5, 48 h, read-out: Activity
[24] = system: SNB-19; assay: Cytotoxicity against human SNB19 cells assessed as cell growth at 10 uM after 48 hrs by sulforhodamine B assay; format: functional; conditions: SNB-19, 48 h, read-out: Activity
[25] = system: UACC-62; assay: Cytotoxicity against human UACC62 cells assessed as cell growth at 0.001 uM after 48 hrs by sulforhodamine B assay; format: functional; conditions: UACC-62, 48 h, read-out: Activity
[26] = system: TK-10; assay: Cytotoxicity against human TK10 cells assessed as cell growth at 10 uM after 48 hrs by sulforhodamine B assay; format: functional; conditions: TK-10, 48 h, read-out: Activity
[27] = system: MOLT-4; assay: Cytotoxicity against human MOLT4 cells assessed as cell growth at 0.001 uM after 48 hrs by sulforhodamine B assay; format: functional; conditions: MOLT-4, 48 h, read-out: Activity
[28] = system: KM12; assay: Cytotoxicity against human KM12 cells assessed as cell growth at 10 uM after 48 hrs by sulforhodamine B assay; format: functional; conditions: KM12, 48 h, read-out: Activity
[29] = system: SF-268; assay: Cytotoxicity against human SF268 cells assessed as cell growth at 100 nM after 48 hrs by sulforhodamine B assay; format: functional; conditions: SF-268, 48 h, read-out: Activity
[30] = system: UO-31; assay: Cytotoxicity against human UO31 cells assessed as cell growth at 100 nM after 48 hrs by sulforhodamine B assay; format: functional; conditions: UO-31, 48 h, read-out: Activity
[31] = system: SF-295; assay: Cytotoxicity against human SF295 cells assessed as cell growth at 10 uM after 48 hrs by sulforhodamine B assay; format: functional; conditions: SF-295, 48 h, read-out: Activity
[32] = system: A498; assay: Cytotoxicity against human A498 cells assessed as cell growth at 1 uM after 48 hrs by sulforhodamine B assay; format: functional; conditions: A498, 48 h, read-out: Activity; how it was run: as §2
[33] = system: SK-MEL-5; assay: Cytotoxicity against human SK-MEL-5 cells assessed as cell growth at 0.001 uM after 48 hrs by sulforhodamine B assay; format: functional; conditions: SK-MEL-5, 48 h, read-out: Activity
[34] = system: SK-MEL-2; assay: Cytotoxicity against human SK-MEL-2 cells assessed as cell growth at 0.01 uM after 48 hrs by sulforhodamine B assay; format: functional; conditions: SK-MEL-2, 48 h, read-out: Activity

CC(=O)Nc1cccc(-c2ccc(-c3ccnc(NC(=O)Nc4cc(C(F)(F)F)cc(C(F)(F)F)c4)n3)cn2)c1.Cl
growth at 10 µM [1]: -71% | growth at 1 µM [2]: 31% | growth at 10 µM [3]: 19% | growth at 0.01 µM [4]: 100% | growth at 0.1 µM [5]: 90% | growth at 1 µM [6]: 35% | GI50 [7]: 1.98 µM | IC50 [7]: 1.98 µM | TGI [7]: > 100 µM | CC50 [7]: > 100 µM | growth at 0.01 µM [8]: 71% | growth at 1 µM [9]: 49% | growth at 0.001 µM [10]: 103% | growth at 0.001 µM [11]: 95% | growth at 0.01 µM [12]: 93% | growth at 0.1 µM [13]: 97% | growth at 0.01 µM [14]: 91% | growth at 0.01 µM [15]: 92% | growth at 0.1 µM [16]: 105% | growth at 0.1 µM [17]: 101% | growth at 0.001 µM [18]: 90% | GI50 ([19]; Homo sapiens, OVCAR-4, 48 h): 1.57 µM | TGI ([19]; Homo sapiens, OVCAR-4, 48 h): 11.1 µM | IC50 ([19]; Homo sapiens, OVCAR-4, 48 h, read-out: IC50): 1.57 µM | CC50 ([19]; Homo sapiens, OVCAR-4, 48 h): 39 µM | growth at 10 µM [20]: 8% | growth at 1 µM [21]: 25% | GI50 [22]: 7.52 µM | IC50 [22]: 7.52 µM | TGI [22]: > 100 µM | CC50 [22]: > 100 µM | growth at 0.001 µM [23]: 97% | growth at 10 µM [24]: -88% | growth at 0.001 µM [25]: 93% | growth at 10 µM [26]: -54% | growth at 0.001 µM [27]: 95% | growth at 10 µM [28]: 100% | growth at 0.1 µM [29]: 93% | growth at 0.1 µM [30]: 70% | growth at 10 µM [31]: -33% | growth at 1 µM [32]: 41% | growth at 0.001 µM [33]: 96% | growth at 0.01 µM [34]: 94%

CC(=O)c1ccccc1-c1ccc(-c2ccnc(NC(=O)Nc3cc(N4CCOCC4)cc(C(F)(F)F)c3)n2)cn1
growth at 10 µM [1]: 56% | growth at 1 µM [2]: 60% | growth at 10 µM [3]: 103% | growth at 0.01 µM [4]: 105% | growth at 0.1 µM [5]: 95% | growth at 1 µM [6]: 65% | GI50 [7]: > 100 µM | IC50 [7]: > 100 µM | TGI [7]: > 100 µM | CC50 [7]: > 100 µM | growth at 0.01 µM [8]: 100% | growth at 1 µM [9]: 64% | growth at 0.001 µM [10]: 111% | growth at 0.001 µM [11]: 100% | growth at 0.01 µM [12]: 99% | growth at 0.1 µM [13]: 91% | growth at 0.01 µM [14]: 99% | growth at 0.01 µM [15]: 99% | growth at 0.1 µM [16]: 100% | growth at 0.1 µM [17]: 98% | growth at 0.001 µM [18]: 107% | TGI ([19]; Homo sapiens, OVCAR-4, 48 h): > 100 µM | CC50 ([19]; Homo sapiens, OVCAR-4, 48 h): > 100 µM | IC50 ([19]; ovcar-4): Not Active | growth at 10 µM [20]: 69% | growth at 1 µM [21]: 55% | GI50 [22]: > 100 µM | IC50 [22]: 2.87 µM | TGI [22]: > 100 µM | CC50 [22]: > 100 µM | growth at 0.001 µM [23]: 94% | growth at 10 µM [24]: 26% | growth at 0.001 µM [25]: 94% | growth at 10 µM [26]: 27% | growth at 0.001 µM [27]: 94% | growth at 10 µM [28]: 82% | growth at 0.1 µM [29]: 90% | growth at 0.1 µM [30]: 80% | growth at 10 µM [31]: 48% | growth at 1 µM [32]: 83% | growth at 0.001 µM [33]: 99% | growth at 0.01 µM [34]: 105%
